Values after ≈ are worked out from the molar mass of the structure shown. Active and inactive are the calls of the source. The rule behind the calls is not given here.
Assays:
Tobacco mosaic virus [1] = assay: Antiviral activity against Tobacco mosaic virus inoculated in Nicotiana tabacum leaves assessed as passivation by measuring local lesion numbers at 100 mg/l pre-incubated with virus for 30 mins followed by inoculation and measured up to 4 days; type: functional
In short: (§1)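 Passivation assay: TMV mixed with an equal volume of compound solution for 30 min, then rubbed onto the left half of N. tabacum L. leaves. The right half received virus mixed with solvent as control. Local lesions counted 3–4 days after inoculation. Compounds tested at 500 or 100 mg/L.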

Tobacco mosaic virus [2] = assay: Antiviral activity against Tobacco mosaic virus inoculated in Nicotiana tabacum leaves assessed as passivation by measuring local lesion numbers at 500 mg/l pre-incubated with virus for 30 mins followed by inoculation and measured up to 4 days; type: functional; in short: as §1
Mythimna separata = assay: Insecticidal activity against Mythimna separata assessed as larval mortality at 600 mg/l by leaf-dip method; type: functional
Fusarium fujikuroi = assay: Antifungal activity against Gibberella fujikuroi assessed as reduction in growth at 50 mg/l by mycelium growth rate method relative to control; type: functional
In short: (§2)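 Mycelium growth rate method against S. sclerotiorum, P. capsici, P. piricola, R. cerealis, W. anthracnose and R. bakanae. Each compound tested at 50 mg/L, with chlorothalonil and PTB as controls. Relative inhibitory ratio (%) calculated from mycelial growth.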

Phytophthora capsici = assay: Antifungal activity against Phytophthora capsici assessed as reduction in growth at 50 mg/l by mycelium growth rate method relative to control; type: functional; in short: as §2
Candida albicans [3] = assay: Antifungal activity against Candida albicans isolate g5 grown in RPMI 1640 medium incubated for 24 hrs by microdilution method; type: functional; conditions: isolate g5, 24 h
In short: (§3)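 C. albicans standard strain SC5314 and clinical isolates g5 and 17# tested by broth microdilution in YNB or RPMI 1640 medium. Plates incubated at 35 °C for up to 72 h, with visual readings taken at 24 h. MIC taken as the lowest concentration preventing visible growth.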

Candida albicans [4] = assay: Antifungal activity against Candida albicans isolate 17 grown in RPMI 1640 medium incubated for 24 hrs by microdilution method; type: functional; conditions: isolate 17, 24 h; in short: as §3
Candida albicans [5] = assay: Inhibition of Candida albicans AHAS catalytic subunit at 100 uM using pyruvate as substrate measured after 30 mins by colorimetric method relative to control
In short: (§4)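 Colorimetric assay in 50 mM potassium phosphate pH 7.0 with 50 mM pyruvate, 1 mM thiamine diphosphate, 10 mM MgCl2 and 10 μM FAD. Incubated 30 min at 37 °C for plant AHAS and 30 °C for fungal AHAS. Acetolactate formed was then quantified.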

Arabidopsis thaliana [6] = assay: Inhibition of Arabidopsis thaliana AHAS catalytic subunit using pyruvate as substrate at 10 uM measured after 30 mins by colorimetric method relative to control; in short: as §4
Candida albicans [7] = assay: Antifungal activity against Candida albicans SC5314 grown in YNB medium incubated for 24 hrs by microdilution method; type: functional; conditions: SC5314, 24 h; in short: as §3
Candida albicans [8] = assay: Antifungal activity against Candida albicans isolate 17 grown in YNB medium incubated for 24 hrs by microdilution method; type: functional; conditions: isolate 17, 24 h; in short: as §3
[9] = tested on: Brassica rapa subsp. oleifera; assay: Herbicidal activity against Brassica campestris L assessed as inhibition of rape root growth at 100 mg/l root growth incubated for 48 hrs relative to control; type: functional
In short: (§5)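 Rape seeds soaked in distilled water for 4 h, then placed on filter paper wetted with inhibitor solution, 15 seeds per 6-cm dish. Germinated in the dark at 28 °C for 48 h. Mean length of 10 roots per plate measured.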

Sclerotinia sclerotiorum = assay: Antifungal activity against Sclerotinia sclerotiorum assessed as reduction in growth at 50 mg/l by mycelium growth rate method relative to control; type: functional; in short: as §2
Candida albicans [10] = assay: Inhibition of Candida albicans AHAS catalytic subunit at 10 uM using pyruvate as substrate measured after 30 mins by colorimetric method relative to control; in short: as §4
Colletotrichum = assay: Antifungal activity against Colletotrichum (W. anthracnose) assessed as reduction in growth at 50 mg/l by mycelium growth rate method relative to control; type: functional; in short: as §2
Candida albicans [11] = assay: Antifungal activity against Candida albicans isolate g5 grown in YNB medium incubated for 24 hrs by microdilution method; type: functional; conditions: isolate g5, 24 h; in short: as §3
[12] = tested on: Severe acute respiratory syndrome-related coronavirus; assay: Inhibition of SARS coronavirus M protease using AVLQSGFRKK as substrate at 20 uM by FRET assay relative to control
In short: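 Purified SARS-CoV Mpro assayed by FRET. Protein, compound and substrate were preheated at 37 °C and oscillated. Fluorescence (ex 320/em 405 nm) was read every 5 s for 200 reads.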

[13] = tested on: Brassica rapa subsp. oleifera; assay: Herbicidal activity against Brassica campestris L assessed as inhibition of rape root growth at 10 mg/l root growth incubated for 48 hrs relative to control; type: functional; in short: as §5
[14] = tested on: Botryosphaeria berengeriana; assay: Antifungal activity against Physalospora pyricola assessed as reduction in growth at 50 mg/l by mycelium growth rate method relative to control; type: functional; in short: as §2
Arabidopsis thaliana [15] = assay: Inhibition of Arabidopsis thaliana AHAS catalytic subunit using pyruvate as substrate at 100 uM measured after 30 mins by colorimetric method relative to control; in short: as §4
Ceratobasidium cereale = assay: Antifungal activity against Rhizoctonia cerealis assessed as reduction in growth at 50 mg/l by mycelium growth rate method relative to control; type: functional; in short: as §2
Candida albicans [16] = assay: Antifungal activity against Candida albicans SC5314 grown in RPMI 1640 medium incubated for 24 hrs by microdilution method; type: functional; conditions: SC5314, 24 h; in short: as §3

SMILES	inhibition at 500 µg/mL (Tobacco mosaic virus [2]) [%]	inhibition at 50 µg/mL (Fusarium fujikuroi) [%]	inhibition at 50 µg/mL (Phytophthora capsici) [%]	MIC (Candida albicans [3]) [µg/mL]	MIC (Candida albicans [4]) [µg/mL]	inhibition (Candida albicans [5]) [%]	inhibition (Arabidopsis thaliana [6]) [%]	MIC (Candida albicans [7]) [µg/mL]	MIC (Candida albicans [8]) [µg/mL]	inhibition (INH) [9] [%]	inhibition at 50 µg/mL (Sclerotinia sclerotiorum) [%]	inhibition (Candida albicans [10]) [%]	inhibition at 50 µg/mL (Colletotrichum) [%]	MIC (Candida albicans [11]) [µg/mL]	inhibition [12] [%]	inhibition (INH) [13] [%]	inhibition at 50 µg/mL [14] [%]	inhibition (Arabidopsis thaliana [15]) [%]	inhibition at 50 µg/mL (Ceratobasidium cereale) [%]	MIC (Candida albicans [16]) [µg/mL]	also measured
NC(=O)c1ncn([C@@H]2O[C@H](CO)[C@@H](O)[C@H]2O)n1 [RIBAVIRIN]	37.6																				inhibition at 100 µg/mL (Tobacco mosaic virus [1]): 11.9%
COc1nc(OC)nc(Sc2ccc(F)cc2C(=O)O)n1	0	30.3	16.7	> 100	100 (≈ 321 µM)	77.6	3.3	> 100	50 (≈ 161 µM)	33.3	55.6	56.1	19	> 100	94.5	1.6	45.3	68.6	57.1	> 100	mortality at 600 µg/mL (Mythimna separata): 80%; inhibition (Tobacco mosaic virus [1]): inactive
COc1nc(OC)nc(Oc2cccc(Br)c2)n1	19.5	0	8.3	> 100	> 100	18.3	6.6	> 100	> 100	87.4	61.1	10.6	16.7	> 100	0	32.5	40.6	60	52.4	> 100	inhibition (Tobacco mosaic virus [1]): inactive
COc1nc(OC)nc(Sc2ccc(C#N)cc2Cl)n1	29.6	42.4	8.3	> 100	> 100	73.6	43.2	> 100	> 100	60.3	36.1	65.4	33.3	> 100	12.8	28.4	60.9	89.6	54.8	> 100	mortality at 600 µg/mL (Mythimna separata): 30%; inhibition (Tobacco mosaic virus [1]): inactive
COc1nc(OC)nc(Sc2ccc(C(=O)O)c(C(F)(F)F)c2)n1	42.3	36.4	8.3	> 100	> 100	21.2	21.8	> 100	> 100	16.5	75	8.6	16.7	> 100	22.2	4	43.8	75.5	38.1	> 100	mortality at 600 µg/mL (Mythimna separata): 80%; inhibition at 100 µg/mL (Tobacco mosaic virus [1]): 6.2%
COc1cc(OC)nc(Sc2ccc(C(=O)O)c(C(F)(F)F)c2)n1	0	30.3	8.3	> 100	> 100	20.6	37.7	> 100	> 100	45.2	75	2.1	14.3	> 100	21.7	0	35.9	77.4	73.8	> 100	inhibition (Tobacco mosaic virus [1]): inactive
COc1nc(OC)nc(Sc2cc(Cl)ccc2C#N)n1	0	30.3	41.7	> 100	> 100	26.3	43.6	> 100	> 100	40	13.9	0	19	> 100		34.4	37.5	100	40.5	> 100	mortality at 600 µg/mL (Mythimna separata): 25%; inhibition (Tobacco mosaic virus [1]): inactive
COc1cc(OC)nc(Sc2ccc(C(F)(F)F)cc2C#N)n1				> 100	> 100	25	28.2	> 100	> 100	25.8		3.6		> 100	0	0		72.3		> 100	
CNCC(=O)N[C@@H](CO)C(=O)N[C@H]1[C@H](O)[C@@H](O)[C@H](n2ccc(N)nc2=O)O[C@@H]1C(N)=O [NINGNANMYCIN]	56.4																				inhibition at 100 µg/mL (Tobacco mosaic virus [1]): 27.8%
